Laboratory results published in PMC3059335 (Investigational New Drugs, 2010).
pIC50: −log10 of the molar value.

How the values were obtained:
[1] = system: patients with solid tumors; experiment: tumor response, radiographic tumor assessment every 8 weeks; format: in vivo, human
Outline: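 Patients received continuous IV infusion at fixed dose levels of 1, 2, 4, 8, 12, 18, 27 or 40 mg/hr, with the infusion bag replaced weekly; 4-week cycles without a break. Tumors assessed every 8 weeks (every two cycles). Patients with DLT continued at the next lower dose if toxicities had resolved to grade ≤1 and disease had not progressed.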

[2] = system: patients with advanced solid tumours; conditions: phase I testing of doses up to 2400 mg/m^2 twice weekly; cited from earlier work
[3] = system: patients with solid tumors; experiment: toxicity monitoring of continuous infusion cilengitide; format: in vivo
[4] = pharmacokinetics of continuous infusion cilengitide; format: in vivo, human
Outline: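 Test compound given as fixed-dose continuous IV infusion (1–40 mg/hr) via venous access port, diluted in 0.9% NaCl or 5% dextrose; bag changed weekly. Heparinised blood (10 mL) taken day 1 pre-dose and 2 h post-start, then weekly for 4 weeks before and 2 h after bag change. Plasma frozen at −80°C, run in duplicate by HPLC-MS/MS. Steady-state concentration, Vss and clearance reported as mean and SD; Vd assumes 4-h half-life.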

[5] = human, cited from earlier work
[6] = system: αvβ3 and αvβ5-mediated cell adhesion; conditions: read-out: IC50, inhibition of αvβ3 and αvβ5-mediated cell adhesion; cited from earlier work

For `CC(C)[C@H]1C(=O)N[C@@H](CCCNC(=N)N)C(=O)NCC(=O)N[C@@H](CC(=O)O)C(=O)N[C@H](Cc2ccccc2)C(=O)N1C` [cilengitide], the objective responses ([1]; 17 of the 35 patients assessed at the end of cycle 2) was “No objective responses were observed”, the “relationship between dose level or steady state concentration (Css) and change in tumor size after two cycles” value ([1]; data not shown) was “no significant relationship” and the “median duration of stable disease” value ([1]; two patients, cycle = 4 weeks) was 3.5 cycles. The maximally tolerated dose [2] was “not reached”, the “maximum tolerated dose (MTD)” value ([3]; continuous infusion, doses up to 40 mg/hr) was “not reached” and the treatment-related hypertension ([3]; in vivo) was “did not occur in any patients”. The maximum feasible dose ([3]; in vivo, iv) was 40 mg/h, the “cilengitide clearance, range calculated in our study” value ([4]; continuous infusion 1-40 mg/hr, range across dose levels) was 55 – 88 mL/min/m^2 and the “accumulation of cilengitide in the plasma over time” value ([4]; continuous infusion, weekly sampling in cycle 1) was “no evidence of accumulation”. For the same compound, the clearance ([5]; in vivo) was 34-66 mL/min/m^2, the plasma half-life ([5]; in vivo) was 3 to 5 h and the “metabolism, drug accumulation, or enterohepatic circulation” value ([5]; intermittent dosing) was “no evidence of metabolism, drug accumulation, or enterohepatic circulation”. For the same compound, the pIC50 [6] was ~6.00.
